Source: ChEMBL document CHEMBL2346576, “α-Selective glycosylation affords mucin-related GalNAc amino acids and diketopiperazines active on Trypanosoma cruzi” (Bioorg Med Chem, 2013)
The source made the active and inactive calls. The calls are words filed in the database; no cut-off is given here.

Experiments:
Trypanosoma cruzi [1] = assay: Antitrypanosomal activity against trypomastigote form of Trypanosoma cruzi Tulahuen expressing beta galactosidase infected in rhesus monkey LLC-MK2 cells assessed as inhibition of parasite viability treated at 24 hrs post-infection measured after 4 days by CPRG based colorimetric assay; format: functional, organism-based
Summary of the method: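 LLC-MK2 cells at 2×10^3/well in phenol red-free RPMI, grown 24 h, infected with 1×10^4 Tulahuen-lacZ trypomastigotes. Compound added 24 h later at 0.5–0.0035 mM (8 concentrations). After 4 days, PBS with 0.5% Triton X-100 and 100 μM CPRG added; 4 h at 37 °C, absorbance 570 nm. IC50 from three independent experiments, each in duplicate.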

[2] = Cytotoxicity against C57BL/6 mouse spleen cell assessed as cell death at 7.8 to 500 uM after 24 hrs by propidium iodide staining based flow cytometry; format: tissue-based
Summary of the method: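 Spleen cells from C57BL/6 mice were dissociated, red cells lysed for 5 min (0.17 M Tris-HCl pH 7.5 : 0.16 M NH4Cl, 1:9), and cells grown in RPMI 1640 with 10% FBS and antibiotics at 5×10^5 cells/well with compounds for 24 h at 37 °C. The positive control was 0.5% Tween 20. Dead cells were stained with 10 µg/mL propidium iodide and counted by flow cytometry. Three independent experiments were run in duplicate.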

Trypanosoma cruzi [3] = assay: (§1) Antitrypanosomal activity against amastigote form of Trypanosoma cruzi Tulahuen infected in african green monkey Vero cells assessed as decrease in number of intracellular parasites treated after removal of parasite on cell supernatant following 12 hrs of infection measured after 24 hrs by Giemsa staining based optical microscopy; format: functional, organism-based
Summary of the method: (§2)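 Vero cells plated at 2×10^4/well on 8-well chamber slides; after 12 h infected with 2×10^5 trypomastigotes/well for 12 h, washed with PBS, then compound added for 24 h at 37 °C. Giemsa-stained, parasites per cell counted by light microscopy in at least 200 cells/well. Two independent experiments, each in triplicate.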

[4] = Inhibition of C-terminal truncated recombinant Trypanosoma cruzi trans-sialidase assessed as decrease in substrate MuNANA hydrolysis at 1 mM preincubated with enzyme for 10 mins prior to substrate addition measured after 10 mins by continuous fluorimetric assay
Summary of the method: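 His-tagged 70 kDa recombinant enzyme retaining the catalytic N-terminal domain. Run in triplicate in phosphate buffer pH 7.4; enzyme and inhibitor (25 µL of 4.0 mM solution) preincubated 10 min at 26 °C. MuNANA then added to 0.1 mM final; fluorescence of released Mu read after 10 min (ex 360/em 460 nm). %I = 100×(1−Vi/V0); pyridoxal phosphate as control.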

Trypanosoma cruzi [5] = assay: as §1, with “parasites at 0.06 to 0.5 mM” for “parasites”; format: functional, organism-based; summary of the method: as §2
[6] = Inhibition of C-terminal truncated recombinant Trypanosoma cruzi trans-sialidase assessed as decrease in substrate MuNANA hydrolysis preincubated with enzyme for 10 mins prior to substrate addition measured after 10 mins by continuous fluorimetric assay

Structure (SMILES)	IC50 (Trypanosoma cruzi [1]) [µM]	Activity [2]	Activity (Trypanosoma cruzi [3])	inhibition [4] [%]	Activity (Trypanosoma cruzi [5])	IC50 [6] [µM]
CC(=O)N[C@H]1[C@@H](O[C@H](C)[C@@H]2NC(=O)[C@H](CC(=O)O)NC2=O)O[C@H](CO)[C@H](O)[C@@H]1O	124	Non-toxic	Dose-dependent effect	13	–	–
CC(=O)N[C@H]1[C@@H](OC[C@H](N)C(=O)O)O[C@H](CO)[C@H](O)[C@@H]1O	> 500	Non-toxic	–	57	–	–
O=C(Cn1ccnc1[N+](=O)[O-])NCc1ccccc1 [BENZNIDAZOLE]	30	–	–	–	Active	–
CC(=O)N[C@H]1[C@@H](OC[C@@H]2NC(=O)[C@H](CC(=O)O)NC2=O)O[C@H](CO)[C@H](O)[C@@H]1O	282	Non-toxic	–	25	–	–
CC(=O)N[C@H]1[C@@H](O[C@H](C)[C@H](N)C(=O)O)O[C@H](CO)[C@H](O)[C@@H]1O	> 500	Non-toxic	–	79	–	320
